These results are taken from ChEMBL document CHEMBL3997796 (J Med Chem, 2017).

Active and inactive are the calls of the source. The calls are words filed in the database; no cut-off is given here.

By IC50 is commonly meant the midpoint of a concentration-inhibition curve. By EC50 is commonly meant the concentration at which the effect is half-maximal.

Data set [1] is described as follows: Stability in mouse 4T1 cells assessed as parent compound remaining at 10 uM after 40 hrs by LC-MS/MS method. The data set is classed as ADME, cell-based. Particulars: read-out: Stability. The gist of the method:
(§1)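 4T1 cells (1 × 10^4/well) attached overnight, then 10 μM compound in DMEM with 1% charcoal-stripped FBS (0.1% DMSO final); quadruplicate samples at 0, 16, 40 h, centrifuged, diethyl ether extracted twice, LC-MS/MS peak areas normalized to 0 h.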

Data set [2] concerns the target T1, Autotaxin (Homo sapiens, UniProt Q13822). Nature of the data set: Inhibition of ATX (unknown origin).
Data set [3] in a line: Stability in mouse 4T1 cells assessed as parent compound remaining at 10 uM after 16 hrs by LC-MS/MS method. The data set is classed as ADME, cell-based. Particulars: read-out: Stability. The gist of the method:
as §1

Data set [4] addresses T2, Ectonucleotide pyrophosphatase/phosphodiesterase family member 7 (Homo sapiens) (UniProt Q6UWV6).
T2 sequence (whole entry): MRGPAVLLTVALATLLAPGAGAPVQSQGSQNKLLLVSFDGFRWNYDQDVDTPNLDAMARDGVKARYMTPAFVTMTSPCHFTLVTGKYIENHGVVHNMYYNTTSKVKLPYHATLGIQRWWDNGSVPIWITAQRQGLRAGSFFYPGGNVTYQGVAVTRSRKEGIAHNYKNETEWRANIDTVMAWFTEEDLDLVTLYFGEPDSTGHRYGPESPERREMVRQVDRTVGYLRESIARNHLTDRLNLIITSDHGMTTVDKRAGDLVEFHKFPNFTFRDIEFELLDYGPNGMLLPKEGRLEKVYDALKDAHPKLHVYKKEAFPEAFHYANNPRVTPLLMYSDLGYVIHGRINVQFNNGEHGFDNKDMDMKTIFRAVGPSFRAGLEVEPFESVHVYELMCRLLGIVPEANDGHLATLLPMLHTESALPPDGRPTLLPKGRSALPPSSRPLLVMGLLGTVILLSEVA
As to the kind of experiment: Inhibition of ENPP7 (unknown origin) using pNPPC as substrate measured every 2 mins for 1 hr by […]. The gist of the method: (§2)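 10 nM ENPP6 or ENPP7, 10 μM pNPPC, compound 0–10 μM, triplicate; ENPP6 buffer 100 mM Tris, 500 mM NaCl, 0.05% Triton pH 9.0; ENPP7 buffer 50 mM Tris, 150 mM NaCl, 10 mM taurocholate pH 8.5; 405 nm absorbance every 2 min for 1 h.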

The target in data set [5] is T3, Glycerophosphocholine cholinephosphodiesterase ENPP6 (Homo sapiens) (UniProt Q6UWR7).
T3 sequence (whole entry): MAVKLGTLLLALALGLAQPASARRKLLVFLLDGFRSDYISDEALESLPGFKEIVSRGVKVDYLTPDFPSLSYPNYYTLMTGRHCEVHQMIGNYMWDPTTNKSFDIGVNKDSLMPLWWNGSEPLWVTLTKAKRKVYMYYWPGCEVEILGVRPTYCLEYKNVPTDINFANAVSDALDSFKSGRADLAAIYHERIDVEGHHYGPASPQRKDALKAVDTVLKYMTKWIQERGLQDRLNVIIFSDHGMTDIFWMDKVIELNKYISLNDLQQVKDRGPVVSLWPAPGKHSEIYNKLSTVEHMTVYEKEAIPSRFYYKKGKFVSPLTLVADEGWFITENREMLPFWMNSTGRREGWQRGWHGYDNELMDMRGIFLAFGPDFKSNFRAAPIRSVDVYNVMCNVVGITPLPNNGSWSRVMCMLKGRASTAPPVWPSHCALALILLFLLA
Nature of the data set: Inhibition of ENPP6 (unknown origin) using pNPPC as substrate measured every 2 mins for 1 hr by […]. The gist of the method: as §2

Data set [6] has as its target T1, Autotaxin. Nature of the data set: Inhibition of recombinant human C-terminal FLAg-tagged ATX nucleotide pyrophosphate phosphatase activity expressed in baculovirus infected sf9 cells using pNP-TMP as substrate measured every 2 mins for 1 hr by fluorescence assay.
Data set [7] concerns the target T1, Autotaxin. As to the kind of experiment: Competitive inhibition of recombinant human C-terminal FLAg-tagged ATX expressed in baculovirus infected sf9 cells using varying levels of FRET based FS-3 substrate at 0.5 to 2 times IC50 measured every 2 mins for 1 hr by Michaelis-Menten plot analysis.
The target of data set [8] is T4, Lysophosphatidic acid receptor 1 (Homo sapiens, UniProt Q92633). As to the kind of experiment: Agonist activity at LPA1 receptor (unknown origin) expressed in rat RH7777 cells assessed as increase in intracellular calcium level measured every 3.42 secs for 70 secs by Fura-2-AM dye based fluorescence assay. The data set is classed as functional, cell-based.
The target of data set [9] is T1, Autotaxin. Nature of the data set: Inhibition of ATX (unknown origin) expressed in human A2058 cells assessed as inhibition of LPC-induced cell invasion after 20 hrs by calcein-AM dye based matrigel-mediated Boyden chamber assay.
In data set [10] the target is T1, Autotaxin. Nature of the data set: Inhibition of ATX (unknown origin) expressed in human A2058 cells assessed as inhibition of LPC-induced cell invasion at 10 uM after 20 hrs by calcein-AM dye based matrigel-mediated Boyden chamber assay.
Data set [11] addresses Lysophosphatidic acid receptor 4 (Homo sapiens) (UniProt Q99677). As to the kind of experiment: Antagonist activity at LPA4 receptor (unknown origin) expressed in CHO cells assessed as inhibition of LPA-induced intracellular calcium level up to 100 uM measured every 3.42 secs for 70 secs by Fura-2-AM dye based fluorescence assay. The data set is classed as functional, cell-based. (In general: A change in cytosolic calcium serves as a functional read-out for many receptors and channels.)

Data set [12] has as its system 4T1. As to the kind of experiment: Growth inhibition of mouse 4T1 cells at 10 uM after 48 hrs by CellTiter blue assay. The data set is classed as cell-based. The note with it: 4t1, 48 h. A general note: Alamar Blue is a resazurin reagent that responds to reducing activity.
For data set [13], the system named is B16-F10. Nature of the data set: Antitumor activity against mouse B16F10 cells implanted in C57BL/6 mouse assessed as reduction in metastatic tumor nodules on lungs at 1 mg/kg, ip administered daily up to 10 days measured on day 21. The class given is functional, organism-based. The gist of the method:
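C57BL/6 mice, 8–12 weeks, given 1 × 10^5 B16F10 cells by tail vein; 1 mg/kg i.p. daily from day 0 (before inoculation) to day 10, vehicle PBS with 1% DMSO and 50 μM charcoal-stripped mouse serum albumin; sacrifice day 21, lung nodules counted; one-way ANOVA with Bonferroni.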

Data set [14] concerns the target T5, Lysophosphatidic acid receptor 3 (Homo sapiens) (UniProt Q9UBY5).
T5 sequence (whole entry): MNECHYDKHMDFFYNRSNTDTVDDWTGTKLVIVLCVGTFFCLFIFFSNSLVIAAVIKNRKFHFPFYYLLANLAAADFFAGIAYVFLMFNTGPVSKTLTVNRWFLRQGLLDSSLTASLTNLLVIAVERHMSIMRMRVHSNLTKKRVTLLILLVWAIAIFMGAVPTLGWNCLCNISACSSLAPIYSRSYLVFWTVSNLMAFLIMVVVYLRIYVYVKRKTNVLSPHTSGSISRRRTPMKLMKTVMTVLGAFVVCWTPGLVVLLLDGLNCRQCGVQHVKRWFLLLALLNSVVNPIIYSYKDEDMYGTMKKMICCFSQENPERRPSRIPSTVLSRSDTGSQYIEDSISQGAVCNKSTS
As to the kind of experiment: Antagonist activity at LPA3 receptor (unknown origin) expressed in rat RH7777 cells assessed as inhibition of LPA-induced intracellular calcium level up to 100 uM measured every 3.42 secs for 70 secs by Fura-2-AM dye based fluorescence assay. The class given is functional, cell-based.

Data set [15] deals with T4, Lysophosphatidic acid receptor 1. As to the kind of experiment: Antagonist activity at LPA1 receptor (unknown origin) expressed in rat RH7777 cells assessed as inhibition of LPA-induced intracellular calcium level measured every 3.42 secs for 70 secs by Fura-2-AM dye based fluorescence assay. The data set is classed as functional, cell-based.
Data set [16] concerns the target Lysophosphatidic acid receptor 5 (Homo sapiens) (UniProt Q9H1C0). As to the kind of experiment: Antagonist activity at FLAG-tagged LPA5 receptor (unknown origin) expressed in rat B103 cells assessed as inhibition of LPA-induced intracellular calcium level up to 100 uM measured every 3.42 secs for 70 secs by Fura-2-AM dye based fluorescence assay. The data set is classed as functional, cell-based.

The target in data set [17] is Lysophosphatidic acid receptor 2 (Homo sapiens) (UniProt Q9HBW0). Nature of the data set: Antagonist activity at LPA2 receptor (unknown origin) expressed in MEF cells assessed as inhibition of LPA-induced intracellular calcium level up to 100 uM measured every 3.42 secs for 70 secs by Fura-2-AM dye based fluorescence assay. The data set is classed as functional, cell-based.
Chain of Lysophosphatidic acid receptor 2 (Homo sapiens) (Q9HBW0 whole entry): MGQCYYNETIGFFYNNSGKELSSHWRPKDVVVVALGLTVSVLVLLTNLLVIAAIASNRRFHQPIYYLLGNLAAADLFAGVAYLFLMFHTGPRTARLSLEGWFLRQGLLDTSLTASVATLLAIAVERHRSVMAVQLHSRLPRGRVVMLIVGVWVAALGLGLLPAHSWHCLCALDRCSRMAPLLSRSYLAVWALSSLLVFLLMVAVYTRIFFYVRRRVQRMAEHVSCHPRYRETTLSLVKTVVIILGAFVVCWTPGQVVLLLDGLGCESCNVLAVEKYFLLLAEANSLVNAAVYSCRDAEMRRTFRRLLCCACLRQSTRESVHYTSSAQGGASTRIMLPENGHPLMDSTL

T4 sequence (Q92633 whole entry): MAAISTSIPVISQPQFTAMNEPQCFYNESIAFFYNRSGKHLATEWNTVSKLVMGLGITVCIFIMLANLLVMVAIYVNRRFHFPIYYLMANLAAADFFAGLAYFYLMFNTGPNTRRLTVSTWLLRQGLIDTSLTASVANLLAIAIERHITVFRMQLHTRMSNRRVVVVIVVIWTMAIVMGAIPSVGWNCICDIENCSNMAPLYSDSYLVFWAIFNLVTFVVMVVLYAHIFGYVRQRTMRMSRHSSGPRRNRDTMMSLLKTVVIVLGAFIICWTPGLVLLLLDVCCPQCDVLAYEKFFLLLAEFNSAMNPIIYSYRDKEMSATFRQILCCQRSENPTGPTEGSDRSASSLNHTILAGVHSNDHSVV
Chain of Lysophosphatidic acid receptor 5 (Homo sapiens) (Q9H1C0 whole entry): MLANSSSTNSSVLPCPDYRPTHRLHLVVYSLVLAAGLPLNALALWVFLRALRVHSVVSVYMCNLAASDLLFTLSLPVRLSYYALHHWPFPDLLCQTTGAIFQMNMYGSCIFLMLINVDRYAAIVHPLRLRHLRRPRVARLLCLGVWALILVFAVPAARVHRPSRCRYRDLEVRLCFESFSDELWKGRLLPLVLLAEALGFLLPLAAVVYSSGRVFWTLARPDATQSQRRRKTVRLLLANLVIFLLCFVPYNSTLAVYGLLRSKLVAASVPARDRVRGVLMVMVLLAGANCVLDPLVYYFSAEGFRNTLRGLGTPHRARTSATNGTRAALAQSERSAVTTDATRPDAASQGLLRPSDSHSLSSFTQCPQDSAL
Chain of Lysophosphatidic acid receptor 4 (Homo sapiens) (Q99677 whole entry): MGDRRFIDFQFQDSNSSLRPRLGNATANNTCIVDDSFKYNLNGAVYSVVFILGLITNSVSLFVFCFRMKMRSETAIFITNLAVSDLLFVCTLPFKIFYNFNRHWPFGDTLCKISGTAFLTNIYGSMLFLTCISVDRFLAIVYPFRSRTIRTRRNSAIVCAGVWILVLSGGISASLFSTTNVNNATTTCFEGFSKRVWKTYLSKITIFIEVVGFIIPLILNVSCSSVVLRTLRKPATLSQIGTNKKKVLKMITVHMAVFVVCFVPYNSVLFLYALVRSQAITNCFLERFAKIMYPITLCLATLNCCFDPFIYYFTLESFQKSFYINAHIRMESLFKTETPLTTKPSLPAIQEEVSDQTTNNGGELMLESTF

For the molecule `O=C(Nc1cccc(F)c1)c1cc(S(=O)(=O)N2CCOCC2)c(Cl)cc1Cl`, the remaining at 40 h, 10 µM in data set [1] was found to be 79.5%. In addition, the midpoint of inhibition in [2], the IC50, lay at 116 nM. For the same molecule, the remaining at 16 h, 10 µM in data set [3] amounted to 79.7%. The inhibition entry in data set [4], in data set [5] and in [6] was “inactive” throughout. In addition, in data set [7], the inhibition entry was “Active”.
Turning to `CCCCCCCC/C=C\CCCCCCCC(=O)OCC(O)COP(=O)(O)O` (stereo not drawn), the EC50 in [8] is 80 nM.
For the molecule `O=S(=O)(c1cc(C(=S)Nc2cc(F)c(F)c(F)c2)c(Cl)cc1Cl)N1CCOCC1`, the inhibition result in [9] was “Dose-dependent effect”. Also, the remaining at 40 h, 10 µM in data set [1] came out at 102%. Further, the inhibition entry in [10] and in [7] was “Active” each time. The inhibition entry in data set [11], in data set [4], in [5], in [6], in data set [14] and in [16] was “inactive” throughout. The inhibition entry in data set [17] was “inactive”. In [12], the Activity result is recorded as “Toxic”. In data set [3], the remaining at 16 h, 10 µM was found to be 93.2%. Also, in data set [13], the outcome was Active. Also, in [15], the half-maximal inhibitory concentration (IC50) entry is listed as “Not Active”.
